# Measurements: PMC2213596 (The Journal of Cell Biology, 2008)
# Columns and labels:
# MEFs [1] = test: short-term killing assay with ABT-737; assay type: cell-based, mouse
# How it was run: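 Constructs in pMIG (MSCV-IRES-GFP) were packaged in transiently transfected ecotropic Phoenix cells. Filtered supernatants were spin-inoculated onto FDC-P1 cells or SV40 large T-immortalized MEFs. ABT-737 was added immediately after spin inoculation. Viability was the fraction of GFP+ cells excluding 5 μg/ml PI, read by flow cytometry 30 h or at indicated times after transduction. MEF dose-response used stably infected lines given 0–10 μM ABT-737 for 24 h.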
# [2] = tested on: cytochrome c release from MEF mitochondria; test: in vitro cytochrome c release assay; assay type: cell-based, mouse; settings: 5 μM ABT-737, 30°C, 1 h
# [3] = tested on: Mcl-1 in primary thymocytes; test: Mcl-1 levels by Western blotting after ionomycin; assay type: cell-based, mouse; settings: with 50 μM qVD-OPH
# How it was run: (§1)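 Cells were cultured with 50 μM qVD-OPH to block caspase cleavage of Mcl-1. For 2, MCF-7 cells were given 1.5 μM thapsigargin for up to 48 h. For 1, primary bim+/+ mouse thymocytes were given 1 μg/ml ionomycin. Cells were lysed in 1% (vol/vol) Triton X-100 buffer. Western blots were probed with rat monoclonal anti-Mcl-1 (19C4-15) and anti-Bim, then reprobed for HSP70 as loading control.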
# primary thymocytes = test: ionomycin-induced killing, cell viability; assay type: cell-based, mouse; settings: 1 μg/ml ionomycin
# How it was run: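 Thymocytes came from bim+/+ or bim−/− mice. They were treated with 1 μg/ml ionomycin for 0–24 h. Viability was scored by flow cytometry as propidium iodide-excluding cells. Values are means ± SD of three experiments.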
# Mcl-1 in MCF-7 cells = test: Mcl-1 levels by Western blotting after thapsigargin; assay type: cell-based; settings: up to 48 h, with 50 μM qVD-OPH
# How it was run: as §1
# MCF-7 cells = test: thapsigargin-induced apoptosis, cell viability; assay type: cell-based; settings: 1.5 μM thapsigargin, 0–48 h
# How it was run: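 Wild-type MCF-7 cells and a subclone stably expressing Bim shRNA were treated with 1.5 μM thapsigargin for 0–48 h. Survival was measured by flow cytometry as propidium iodide exclusion. Values are means ± SD of three experiments.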
# MEFs [4] = test: long-term tolerance assay; assay type: cell-based, mouse; settings: wild-type MEFs; retroviral expression linked to GFP through IRES; ∼40 d
# How it was run: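 SV40-immortalized MEF lines stably expressing BH3-only constructs from pMIG (GFP via IRES) were grown without selection. They were harvested every 3 or 4 d over 38 d. At each time point, flow cytometry measured the proportion of GFP+ cells that excluded propidium iodide.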
molecule,measurement,setting,value
CN(C)CC[C@H](CSc1ccccc1)Nc1ccc(S(=O)(=O)NC(=O)c2ccc(N3CCN(Cc4ccccc4-c4ccc(Cl)cc4)CC3)cc2)cc1[N+](=O)[O-] [ABT-737],time to maximal cell death,"MEFs [1]; 1 μM ABT-737, MEFs expressing BimS2A, Noxa or BimSNoxaBH3",4 to 6 h
same,killing of MEFs lacking Bim and Bid,MEFs [1]; ABT-737 with BimS2A expression,able to synergize and kill
same,killing of bax−/− and bak−/− MEFs,MEFs [1]; BimS2A/ABT-737 combination,able to kill
same,viability of MEFs expressing Mcl-1–selective BH3-only proteins,"MEFs [1]; MEFs expressing BimS2A, BimSNoxaBH3 or Noxa, 24 h, 0–10 μM ABT-737",efficiently kill cells
same,cytochrome c release,[2]; mitochondria from BimS2A-expressing cells,significant release
same,cytochrome c release,[2]; mitochondria from BimS4E-expressing cells,No cytochrome c release
C[C@H](CCC(=O)O)C[C@H](C)C[C@H](C)C(=O)/C=C(\O)[C@H](C)C[C@H](C)C/C=C/[C@@H](C)[C@@H](O)[C@@H](C)[C@@H](O)C[C@@H]1CC[C@@](C)([C@H]2CC[C@@](C)([C@@H](C)O)O2)O1 [ionomycin],Mcl-1 levels after treatment,[3],did not significantly change
same,killing of Bim-deficient thymocytes,primary thymocytes; 0–24 h,attenuates
same,death of wild-type thymocytes,"primary thymocytes; 0–24 h, three experiments",significant death
C/C=C(/C)C(=O)O[C@H]1C(C)=C2[C@H]([C@@H]1OC(=O)CCCCCCC)[C@@](C)(OC(C)=O)C[C@H](OC(=O)CCC)[C@@]1(O)[C@H]2OC(=O)[C@@]1(C)O [thapsigargin],Mcl-1 levels over levels in untreated cells,Mcl-1 in MCF-7 cells,up to twofold
same,cell death of MCF-7 cells expressing Bim shRNA,MCF-7 cells,relatively insensitive
same,cell death of wild-type MCF-7 cells,MCF-7 cells; three experiments,Significant cell death
CC(C)[C@H](NC(=O)c1ccc2ccccc2n1)C(=O)N[C@@H](CC(=O)O)C(=O)COc1c(F)cccc1F [qVD-OPH],effect on killing induced by ionomycin,"primary thymocytes; 50 μM qVD-OPH, thymocytes",significantly reduced the killing
"Bad: BH3-only protein targeting Bcl-xL, Bcl-w and Bcl-2, retrovirally expressed (protein, UniProt Q61337 1-204, looked up) Bcl2-associated agonist of …: MGTPKQPSLAPAHALGLRKSDPGIRSLGSDAGGRRWRPAAQSMFQIPEFEPSEQEDASATDRGLGPSLTEDQPGPYLAPGLLGSNIHQQGRAATNSHHGGAGAMETRSRHSSYPAGTEEDEGMEEELSPFRGRSRSAPPNLWAAQRYGRELRRMSDEFEGSFKGLPRPKSAGTATQMRQSAGWTRIIQSWWDRNLGKGGSTPSQ",viable cells that remained GFP+ve,MEFs [4],> 80%
"BimS2A: full-length BimS containing the L62A/F69A mutations, retrovirally expressed (protein, left off: HA, end not stated, kept) MAKQPSDVSSECDREGRQLQPAERPPQLRPGAPTSLQTEPQASMRQAEPADMRPEIWIAQEARRIGDEANAYYARRVFLNNYQAAEDHPRMVILRLLRYIVRLVWRMH",viable cells that remained GFP+ve,MEFs [4],progressive loss
"Noxa: BH3-only protein preferentially binding Mcl-1, retrovirally expressed (protein, UniProt Q9JM54 1-103, looked up) Phorbol-12-myristate-13-acetat …: MPGRKARRNAPVNPTRAELPPEFAAQLRKIGDKVYCTWSAPDITVVLAQMPGKSQKSRMRSPSPTRVPADLKDECAQLRRIGDKVNLRQKLLNLISKLFNLVT",viable cells that remained GFP+ve,MEFs [4],progressive loss
